Values after ≈ are worked out from the molar mass of the structure shown. Values belong to the molecule of their own block, whether it stands above or below them. Active and inactive are the calls of the source. No cut-off for these calls is given here.
How the values were obtained:
[1] = molecular target: T1, DNA topoisomerase 2-alpha (Homo sapiens, UniProt P11388); assay: Inhibition of human DNA topoisomerase 2alpha assessed as suppression of decatenation using catenated kinetoplast DNA as substrate up to 250 uM measured after 30 mins by SYBR safe DNA staining based staining-based agarose gel electrophoresis method; conditions: dose microM <=250, time 30.0 min
Procedure, shortened: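 Human topoII α decatenation kit reaction, with compound or DMSO vehicle at 5% DMSO final. Incubated 30 min at 37°C, products resolved on 1% agarose with SYBR safe stain. IC50 from four-parameter nonlinear regression, mean ± SD of two independent assays. Tested up to 250 μM.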

[2] = molecular target: T1, DNA topoisomerase 2-alpha; assay: Inhibition of human DNA topoisomerase 2alpha assessed as suppression of decatenation using catenated kinetoplast DNA as substrate measured after 30 mins by SYBR safe DNA staining based staining-based agarose gel electrophoresis method
Procedure, shortened: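 Human topoII α decatenation kit reaction, with compound or DMSO vehicle at 5% DMSO final. Incubated 30 min at 37°C, products resolved on 1% agarose with SYBR safe stain. IC50 from four-parameter nonlinear regression, mean ± SD of two independent assays.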

CCRF-CEM [3] = assay: Inhibition of DNA topoisomerase 2 in human CCRF-CEM cells assessed as increase in gamma-H2Ax expression at 8 uM after 1 to 16 hrs by flow cytometric analysis; assay type: cell-based; conditions: time 1-16 hrs
Procedure, shortened: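 CCRF-CEM exposed to 8 μM for 1, 2, 3, 5 and 16 h. Cells were fixed in 2% paraformaldehyde, permeabilised in 90% methanol, and stained with anti-γ-H2AX (1:40) then secondary (1:200), with PI/RNase A counterstain. γ-H2AX immunofluorescence was read by flow cytometry per cell-cycle phase and expressed as delta γ-H2AX.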

CCRF-CEM [4] = assay: Induction of cell cycle arrest in human CCRF-CEM cells assessed as increase in accumulation at G2/M phase for 24 hrs by flow cytometric analysis; assay type: functional, cell-based; conditions: dose 8.0 µM
Procedure, shortened: (§1)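 CCRF-CEM seeded at 0.25x10⁶ cells/mL and treated 24h. Cells were fixed/permeabilised in 70% ethanol for at least 1h, then stained with PI 10 μg/mL plus RNase A 100 μg/mL for 20 min at room temperature in the dark. DNA content was read by flow cytometry, with at least 10000 events, to give subG0, G0-G1, S and G2-M fractions.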

Homo sapiens [5] = species: Homo sapiens; assay: Selectivity ratio of IC50 for antiproliferative activity against human DLD-1 cells to IC50 for antiproliferative activity against human MCF7 cells; assay type: cell-based
HT-29 = assay: Antiproliferative activity against human HT29 cells assessed as reduction in cell viability after 72 hrs by 4-methylumbelliferyl heptanoate (MUH) fluorescence assay
Homo sapiens [6] = species: Homo sapiens; assay: Selectivity ratio of IC50 for antiproliferative activity against human DLD-1 cells to IC50 for antiproliferative activity against human Jurkat cells; assay type: cell-based
Homo sapiens [7] = species: Homo sapiens; assay: Selectivity ratio of IC50 for antiproliferative activity against human HL-60 cells to IC50 for antiproliferative activity against human MCF7 cells; assay type: cell-based
Homo sapiens [8] = species: Homo sapiens; assay: Selectivity ratio of IC50 for antiproliferative activity against human HL-60 cells to IC50 for antiproliferative activity against human Jurkat cells; assay type: cell-based
[9] = molecular target: T1, DNA topoisomerase 2-alpha; assay: Poison activity at human DNA topoisomerase 2 alpha assessed as stabilization of cleavage complex using PBR322 as substrate incubated for 15 mins by ethidium bromide staining based agarose gel electrophoresis method
CCRF-CEM [10] = assay: Potency index, ratio of tryp-tanthrin IC50 to test compound IC50 for antiproliferative activity against human CCRF-CEM cells; assay type: functional
MCF7 = assay: Antiproliferative activity against human MCF7 cells assessed as reduction in cell viability after 72 hrs by 4-methylumbelliferyl heptanoate (MUH) fluorescence assay
CCRF-CEM [11] = assay: Antiproliferative activity against human CCRF-CEM cells assessed as reduction in cell viability at 4 uM after 24 hrs by eosin exclusion dye based light microscopic method
CCRF-CEM [12] = assay: Induction of cell death in human CCRF-CEM cells assessed as increase in fragmented DNA at 4 to 8 uM after 24 hrs followed by compound wash out further incubated for 24 hrs by flow cytometric analysis; assay type: functional, cell-based; conditions: dose 4-8 µM
Procedure, shortened: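 Recovery design: CCRF-CEM were treated 24h, then medium was removed by centrifugation, cells were PBS-washed and cultured a further 24h in drug-free complete medium. Cells were then fixed in 70% ethanol and stained with PI 10 μg/mL plus RNase A 100 μg/mL. Flow cytometry scored subG0 cells, those with fragmented DNA, from at least 10000 events.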

[13] = Solubility of compound in water; assay type: physicochemical
Procedure, shortened: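 Samples were stirred for 24 h at 25°C, centrifuged, and supernatants filtered through 0.45 μm PTFE and diluted. Concentration was taken from UV absorbance against a four-point calibration line in PBS with 2% DMSO, and reported as μg/mL.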

Homo sapiens [14] = species: Homo sapiens; assay: Selectivity ratio of IC50 for antiproliferative activity against human HT-29 cells to IC50 for antiproliferative activity against human Jurkat cells; assay type: cell-based
Homo sapiens [15] = species: Homo sapiens; assay: Selectivity ratio of IC50 for antiproliferative activity against human CEM/C2 cells to IC50 for antiproliferative activity against human Jurkat cells; assay type: cell-based
Homo sapiens [16] = species: Homo sapiens; assay: Selectivity ratio of IC50 for antiproliferative activity against human CCRF-CEM cells to IC50 for antiproliferative activity against human Jurkat cells; assay type: cell-based
[17] = molecular target: T1, DNA topoisomerase 2-alpha; assay: Potency index, ratio of etoposide IC50 to test compound IC50 for inhibition of human DNA topoisomerase 2alpha
CCRF-CEM [18] = assay: Induction of G2/M cell cycle arrest in human CCRF-CEM cells assessed as increase in cyclin A expression at 8 uM after 6 to 24 hrs by flow cytometric analysis; assay type: functional, cell-based; conditions: time 6-24 hrs
Procedure, shortened: (§2)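 CCRF-CEM exposed to 8 μM for 6, 9, 16 and 24 h. 1×10⁶ cells were fixed in 2% paraformaldehyde, permeabilised in 90% methanol, and stained 30 min with anti-cyclin A or anti-cyclin B1 (1:50), then with secondary (1:200), then PI/RNase A. Flow cytometric MFI was taken in PI-gated G2-M cells and normalised to untreated G2-M cells.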

HL-60 = assay: Antiproliferative activity against human HL-60 cells assessed as reduction in cell viability after 72 hrs by eosin exclusion dye based light microscopic method; assay type: functional
Procedure, shortened: (§3)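 Suspension leukaemia lines grown in RPMI with 4.5 g/L glucose, 2 mM glutamine, penicillin/streptomycin and 10% heat-inactivated FBS (HL-60 in 20% FBS). Seeded at 0.25x10⁶ cells/mL (Jurkat, CCRF-CEM, CEM/C2) or 0.125x10⁶ cells/mL (HL-60). Treated 72h at 0–64 μM, 37°C, 5% CO₂. Viable cells counted by eosin exclusion in a Bürker chamber, normalised to untreated cells. IC50 from non-linear regression, at least triplicate.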

CCRF-CEM [19] = assay: Induction of G2/M cell cycle arrest in human CCRF-CEM cells assessed as increase in cyclin B1 expression at 8 uM by flow cytometric analysis; assay type: functional, cell-based; conditions: time 6-24 hrs, TDE = time-dependent effect; procedure, shortened: as §2
CCRF-CEM [20] = assay: Antiproliferative activity against human CCRF-CEM cells assessed as reduction in cell viability after 72 hrs by eosin exclusion dye based light microscopic method; assay type: functional; conditions: for IC50: 72 h; for GI50: time 72 hrs; procedure, shortened: as §3
CCRF-CEM [21] = assay: Induction of cell cycle arrest in human CCRF-CEM cells assessed as accumulation at G2/M phase at 8 uM for 24 hrs by flow cytometric analysis (reference value: 27%); assay type: functional; procedure, shortened: as §1
Homo sapiens [22] = species: Homo sapiens; assay: Selectivity ratio of IC50 for antiproliferative activity against human CEM/C2 cells to IC50 for antiproliferative activity against human MCF7 cells; assay type: cell-based
DLD-1 = assay: Antiproliferative activity against human DLD-1 cells assessed as reduction in cell viability after 72 hrs by 4-methylumbelliferyl heptanoate (MUH) fluorescence assay
Jurkat = assay: Antiproliferative activity against human Jurkat cells assessed as reduction in cell viability after 72 hrs by eosin exclusion dye based light microscopic method; assay type: functional; procedure, shortened: as §3
CEM/C2 = assay: Antiproliferative activity against human CEM/C2 cells assessed as reduction in cell viability after 72 hrs by eosin exclusion dye based light microscopic method; assay type: functional; procedure, shortened: as §3
CCRF-CEM [23] = assay: Induction of cell cycle arrest in human CCRF-CEM cells assessed as decrease in accumulation at G0-G1 phase for 24 hrs by flow cytometric analysis; assay type: functional, cell-based; conditions: dose 8.0 µM; procedure, shortened: as §1
Homo sapiens [24] = species: Homo sapiens; assay: Selectivity ratio of IC50 for antiproliferative activity against human CCRF-CEM cells to IC50 for antiproliferative activity against human MCF7 cells; assay type: cell-based
Homo sapiens [25] = species: Homo sapiens; assay: Selectivity ratio of IC50 for antiproliferative activity against human HT-29 cells to IC50 for antiproliferative activity against human MCF7 cells; assay type: cell-based

T1 sequence (P11388 whole entry): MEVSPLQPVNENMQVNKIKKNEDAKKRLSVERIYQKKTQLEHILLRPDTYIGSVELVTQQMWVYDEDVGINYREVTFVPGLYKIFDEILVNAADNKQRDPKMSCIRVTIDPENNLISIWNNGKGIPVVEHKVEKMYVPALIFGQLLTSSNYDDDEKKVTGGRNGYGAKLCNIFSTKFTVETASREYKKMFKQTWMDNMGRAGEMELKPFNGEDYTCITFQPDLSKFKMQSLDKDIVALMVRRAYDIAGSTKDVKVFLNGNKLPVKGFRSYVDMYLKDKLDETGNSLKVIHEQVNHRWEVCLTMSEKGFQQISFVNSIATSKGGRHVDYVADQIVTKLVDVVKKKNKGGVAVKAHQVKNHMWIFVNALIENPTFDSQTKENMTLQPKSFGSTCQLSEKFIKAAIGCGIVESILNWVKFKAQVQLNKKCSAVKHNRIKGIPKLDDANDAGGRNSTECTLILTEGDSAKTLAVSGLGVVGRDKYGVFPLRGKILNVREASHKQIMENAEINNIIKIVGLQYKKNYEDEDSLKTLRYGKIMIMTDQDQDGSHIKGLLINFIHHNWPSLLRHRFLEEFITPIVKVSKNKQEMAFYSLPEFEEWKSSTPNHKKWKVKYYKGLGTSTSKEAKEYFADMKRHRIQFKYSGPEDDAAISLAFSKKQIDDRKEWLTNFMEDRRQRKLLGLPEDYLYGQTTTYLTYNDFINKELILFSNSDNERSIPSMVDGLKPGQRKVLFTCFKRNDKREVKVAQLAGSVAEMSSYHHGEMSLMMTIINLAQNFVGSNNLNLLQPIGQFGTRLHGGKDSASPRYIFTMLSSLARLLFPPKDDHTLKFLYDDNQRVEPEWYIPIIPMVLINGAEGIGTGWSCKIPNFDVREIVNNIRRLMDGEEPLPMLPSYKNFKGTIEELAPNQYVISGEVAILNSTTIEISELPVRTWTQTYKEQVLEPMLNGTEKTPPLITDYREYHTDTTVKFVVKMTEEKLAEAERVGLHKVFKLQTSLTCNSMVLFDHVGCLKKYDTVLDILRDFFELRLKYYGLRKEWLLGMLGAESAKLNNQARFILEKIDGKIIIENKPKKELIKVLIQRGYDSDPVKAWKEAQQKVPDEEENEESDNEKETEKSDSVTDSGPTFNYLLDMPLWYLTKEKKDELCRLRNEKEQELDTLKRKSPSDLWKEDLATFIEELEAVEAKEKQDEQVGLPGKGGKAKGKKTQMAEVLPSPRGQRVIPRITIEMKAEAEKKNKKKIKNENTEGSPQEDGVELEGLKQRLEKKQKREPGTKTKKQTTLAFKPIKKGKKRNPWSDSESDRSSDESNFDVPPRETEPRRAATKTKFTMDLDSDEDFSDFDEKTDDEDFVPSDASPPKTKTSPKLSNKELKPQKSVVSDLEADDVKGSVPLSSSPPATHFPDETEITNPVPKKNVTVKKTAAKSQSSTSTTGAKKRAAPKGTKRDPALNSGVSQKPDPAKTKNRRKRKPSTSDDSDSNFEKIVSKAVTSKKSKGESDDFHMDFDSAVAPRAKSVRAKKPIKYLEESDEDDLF

inhibition [1]: inactive
Compound: O=C1c2ccc(N3CCCCC3)cc2-n2c1nc1ccccc1c2=O

inhibition [1]: inactive
Compound: CCN(CC)c1ccc2c(c1)-n1c(nc3ccccc3c1=O)C2=O

inhibition [1]: inactive
Compound: CCN(CC)c1cccc2c1C(=O)c1nc3ccccc3c(=O)n1-2

inhibition [1]: inactive
Compound: O=C1c2c(NCCO)cccc2-n2c1nc1ccccc1c2=O

IC50 [2]: 114 µM
Compound: CN1CCN(c2cccc3c2C(=O)c2nc4ccccc4c(=O)n2-3)CC1

IC50 (HT-29; HT-29, 72 h): 9.4 µM
IC50 (MCF7; MCF7, 72 h): 30.5 µM
solubility ([13]; water, read-out: solubility): 996 µM (≈ 333 µg/mL)
Ratio IC50 [17]: 2.5
IC50 (HL-60; HL-60, 72 h): 11.5 µM
IC50 (CCRF-CEM [20]): 8.26 µM
GI50 (CCRF-CEM [20]): 1.36 µM
IC50 [2]: 26.6 µM
IC50 (DLD-1; DLD-1, 72 h): 7.13 µM
IC50 (Jurkat): 18.2 µM
Compound: CN(C)CCNc1cccc2c1C(=O)c1nc3ccccc3c(=O)n1-2
inhibition (CCRF-CEM [3]): Active
Activity (CCRF-CEM [4]): Dose-dependent effect
Ratio IC50 (Homo sapiens [5]): 3
Activity (HT-29): Dose-dependent effect
Ratio IC50 (Homo sapiens [6]): 2
Ratio IC50 (Homo sapiens [7]): 3
Ratio IC50 (Homo sapiens [8]): 2
Activity [9]: inactive
Ratio IC50 (CCRF-CEM [10]): 5
Activity (MCF7): Dose-dependent effect
Activity (CCRF-CEM [11]): Active
Activity (CCRF-CEM [12]): Active
Ratio IC50 (Homo sapiens [14]): 2
Ratio IC50 (Homo sapiens [15]): 2
Ratio IC50 (Homo sapiens [16]): 2
Activity (CCRF-CEM [18]): inactive
Activity (HL-60): Dose-dependent effect
Activity (CCRF-CEM [19]): Tde
Activity (CCRF-CEM [20]): Dose-dependent effect
Activity (CCRF-CEM [21]): 78%
Ratio IC50 (Homo sapiens [22]): 3
Activity (DLD-1): Dose-dependent effect
Activity (Jurkat): Dose-dependent effect
Activity (CEM/C2): Dose-dependent effect
IC50 (CEM/C2; CEM/C2, 72 h): 9.16 µM
Activity (CCRF-CEM [23]): Dose-dependent effect
Ratio IC50 (Homo sapiens [24]): 3
Ratio IC50 (Homo sapiens [25]): 3

inhibition [1]: inactive
Compound: O=C1c2c(N3CCCCC3)cccc2-n2c1nc1ccccc1c2=O

inhibition [1]: inactive
Compound: O=C1c2ccc(N3CCOCC3)cc2-n2c1nc1ccccc1c2=O

IC50 [2]: 138 µM
Compound: CN1CCN(c2ccc3c(c2)-n2c(nc4ccccc4c2=O)C3=O)CC1

inhibition [1]: inactive
Compound: O=C1c2c(N3CCOCC3)cccc2-n2c1nc1ccccc1c2=O

solubility ([13]; buffer): 91.02 µM (≈ 22.6 µg/mL)
inhibition [1]: inactive
IC50 (CCRF-CEM [20]): 44.4 µM
GI50 (CCRF-CEM [20]): 14.5 µM
Compound: O=C1c2ccccc2-n2c1nc1ccccc1c2=O [TRYPTANTHRIN]

— ChEMBL document CHEMBL4706523, “Targeting topoisomerase II with trypthantrin derivatives: Discovery of 7-((2-(dimethylamino)ethyl)amino)indolo[2,1-b]quinazoline-6,12-dione as an antiproliferative agent and to treat cancer” (Eur J Med Chem, 2020)
